The source of these data is ChEMBL document CHEMBL4825701, “New antiparasitic flexible triaryl diamidines, their prodrugs and aza analogues: Synthesis, in vitro and in vivo biological evaluation, and molecular modelling studies” (Eur J Med Chem, 2021).

Series [1] can be described thus: Selectivity index, ratio of IC50 for cytotoxicity against rat L6 cells to IC50 for antitrypanosomal activity against Trypanosoma brucei rhodesiense STIB900. Type of series: toxicity, cell-based. The conditions noted are these: read-out: Selectivity Index. An outline of the steps:
(§1)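 SI = IC50(L6)/IC50(parasite): K1 P. falciparum for the antiplasmodial index, T. b. rhodesiense STIB900 for the antitrypanosomal index. L6 rat myoblasts were run as in the trypanosome assay: MEM with 2-mercaptoethanol and 15% heat-inactivated horse serum, seven 3-fold serial dilutions, 72 h at 37 °C in 5% CO2.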

Series [2] can be described thus: Selectivity index, ratio of IC50 for cytotoxicity against rat L6 cells to IC50 for antiplasmodial activity against chloroquine and pyrimethamine resistant Plasmodium falciparum K1 infected in human red blood cells. Type of series: toxicity, cell-based. The conditions noted are these: read-out: Selectivity Index. An outline of the steps: as §1
For series [3], the system named is Poly(dA-dT)oligonucleotide.
In another series the test system is L6. In words: Cytotoxicity against rat L6 cells by Alamar blue assay. Type of series: cell-based. Put shortly: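 L6 rat myoblasts were run by the same Alamar Blue protocol as the trypanosome assay. Seven 3-fold serial dilutions were incubated 72 h at 37 °C, 5% CO₂, followed by 2–4 h with dye.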
A general note: Resazurin is reduced to fluorescent resorufin, in cell work by metabolically active cells.

The test system of series [4] is Trypanosoma brucei rhodesiense. Put plainly: Antitrypanosomal activity against bloodstream form of Trypanosoma brucei rhodesiense STIB900 infected in mouse assessed as reduction in parasitemia by measuring time taken to cure at 5 mg/kg, ip measured up to 60 days (reference value: 11 days). The conditions noted are these: time day <=60. Type of series: functional.

In series [5] the test system is Trypanosoma brucei rhodesiense. Put plainly: Antitrypanosomal activity against Trypanosoma brucei rhodesiense STIB900 measured after 72 hrs by alamar blue dye based fluorimetry analysis. Type of series: functional, organism-based. The conditions noted are these: STIB900, 72 h.
The next series deals with Plasmodium falciparum. Put plainly: Antiplasmodial activity against chloroquine and pyrimethamine resistant Plasmodium falciparum K1 infected in human erythrocytes assessed as reduction in [3H]hypoxanthine incorporation measured after 24 hrs by liquid scintillation counting method. Type of series: functional, organism-based.
In series [6] the test system is Trypanosoma brucei rhodesiense. In words: Antitrypanosomal activity against Trypanosoma brucei rhodesiense STIB900 infected in mouse assessed as reduction in parasitemia by measuring time taken to cure at 25 mg/kg, po measured up to 60 days (reference value: 11 days). Type of series: functional. The conditions noted are these: time day <=60.
The subject of series [7] is Poly(dA-dT)oligonucleotide. In words: Binding affinity to poly (dA-dT) (unknown origin) by circular dichroism spectroscopy. Type of series: nucleic-acid assay. (Circular dichroism is the unequal absorption of left and right circularly polarised light.)

The structures appear in SMILES notation. pIC50: −log10 of the molar value. Activity calls are given as the source filed them. The calls are words filed in the database; no cut-off is given here.

The term ΔTm denotes the change in melting temperature against a reference sample. Broadly, the pIC50 is the IC50 on a negative log10 scale, so that one unit is a factor of ten. `N=C(N)c1ccc(-c2ccc(Cc3cccc(C(=N)N)c3)cc2)cc1`: the selectivity ratio in [1] is 57.1; in series [2] it was 64.5. For the same molecule, the ΔTm in [3] worked out at 8.5 °C. Besides, the results for the pIC50 (with L6; in series [5]; in the series with Plasmodium falciparum) were 5.70, 7.46 and 7.51, respectively. Further, in [4], the Time was 22.75 days.
`CN(C)CCCC(=O)O/N=C(\N)c1ccc(Cc2ccc(-c3ccc(/C(N)=N\OC(=O)CCCN(C)C)cc3)cc2)cc1`: the Time in [6] is 7 days. For the same molecule, the values for the selectivity ratio in series [1] and in series [2] were 10.5 and 6, respectively. Further, the pIC50 was 5.96 with L6, 6.98 in [5] and 6.74 with Plasmodium falciparum.
`N=C(N)c1ccc(Cc2ccc(Cc3ccc(C(=N)N)cc3)cc2)cc1`: the selectivity ratio is 269 in [1] and 970 in series [2]. Besides, the ΔTm in series [3] amounted to 1 °C. In addition, the pIC50 in the series with L6 was 4.71; in series [5], 7.14; in the series on Plasmodium falciparum, 7.64. Also, the Time in series [4] worked out at 16.25 days.
`N=C(N)c1ccc(Oc2ccc(-c3ccc(C(=N)N)cc3)cn2)cc1`: the outcome in [7] was inactive. The selectivity ratio in [1] worked out at 191; in series [2] it was 525. Further, the shift in melting temperature (ΔTm) in series [3] amounted to 17.8 °C. Further, the pIC50 in the series on L6 was 5.68; in series [5], 7.96. In addition, the Time in series [4] is more than 45.5 days.
With `CO/N=C(\N)c1ccc(-c2ccc(Oc3ccc(/C(N)=N\OC)cc3)nc2)cc1`, the selectivity ratio in [1] came out at 6.3; in series [2] it was 9.7. For the same molecule, the pIC50 was 4.04 with L6 and 4.84 in [5].
On to `N=C(N)c1ccc(Cc2ccc(Cc3cccc(C(=N)N)c3)cc2)cc1`, for which the selectivity ratio in series [1] was found to be 1890; in series [2] it was 1230. Also, the ΔTm in [3] is 0.5 °C. Moreover, the pIC50 is 4.55 with L6 and 7.82 in series [5]. In addition, the Time in series [4] is 15.5 days.
Turning to `CO/N=C(\N)c1cccc(Cc2ccc(Cc3ccc(/C(N)=N\OC)cc3)cc2)c1`, the Time in series [6] amounted to 9.2 days. The selectivity ratio is 1.7 in [1] and more than 3.4 in series [2]. Moreover, the figures for the negative logarithm of the IC50 (pIC50) (in the series with L6; in [5]; with Plasmodium falciparum) were 4.49, 4.73 and less than 5.02, respectively.
Turning to `N=C(N)c1ccc(-c2ccc(-c3ccc(C(=N)N)cc3)o2)cc1` [FURAMIDINE], the Time in [4] is 24 days.
On to `CO/N=C(/N)c1ccc(Cc2ccc(Cc3ccc(/C(N)=N\OC)cc3)cc2)cc1`, for which, in series [2], the selectivity ratio was more than 3.9. Moreover, the pIC50 in the series with L6 is 4.43; in series [5], 4.90; with Plasmodium falciparum, less than 5.02.
Turning to `N=C(N)c1ccc(Cc2ccc(Cc3ccc(C(=N)N)cc3)o2)cc1`, the selectivity ratio turned out to be 930 in series [1] and 1390 in [2]. The ΔTm in series [3] was determined as 2.25 °C. The pIC50 in the series with L6 was 4.60; in series [5], 7.57. In series [4], the Time is 18.75 days.
Turning to `N=C(N)c1ccc(Oc2cccc(Oc3ccc(C(=N)N)cc3)n2)cc1`, the selectivity ratio in series [1] came out at 263; in series [2], 307. Further, the thermal shift (ΔTm) in series [3] turned out to be 1.25 °C. Besides, the results for the negative logarithm of the IC50 (pIC50) (in the series with L6; in series [5]; with Plasmodium falciparum) were 4.00, 6.42 and 6.49, respectively.
Consider `CO/N=C(\N)c1cccc(Cc2ccc(-c3ccc(/C(N)=N\OC)cc3)cc2)c1`, for which, in series [6], the Time is 13 days. The selectivity ratio turned out to be 2.1 in series [1] and 3.7 in [2]. Also, the pIC50 in the series with L6 was 4.46; in series [5] it was 4.78; in the series with Plasmodium falciparum, less than 5.02.
Regarding `N=C(N)c1ccc(Cc2ccc(-c3ccc(C(=N)N)cc3)cc2)cc1`, the selectivity ratio in series [1] amounted to 54.8; in series [2] it was 1330. Besides, in series [3], the ΔTm worked out at 9 °C. Further, the results for the pIC50 (in the series with L6; in [5]; with Plasmodium falciparum) were 5.40, 7.14 and 8.52, respectively. Besides, the Time in [4] worked out at 22 days.
With `N=C(N)c1ccc(Cc2ccc(-c3ccc(C(=N)N)cc3)nc2)cc1`, in [7], the outcome was inactive. In addition, the figures for the selectivity ratio in series [1] and in series [2] were 441 and 1620, respectively. Also, in series [3], the ΔTm turned out to be 1 °C. For the same molecule, the pIC50 with L6 was 4.74; in [5] it was 7.39; in the series on Plasmodium falciparum it was 7.95. Moreover, the Time in [4] was more than 60 days.
Consider `CO/N=C(\N)c1ccc(Oc2cccc(Oc3ccc(/C(N)=N\OC)cc3)n2)cc1`, for which the figures for the selectivity ratio in series [1] and in series [2] were 4.5 and 12.3, respectively. Besides, the values for the pIC50 (in the series with L6; in series [5]) were 3.93 and 4.58, respectively.
On to `N=C(N)c1ccc(OCCCCCOc2ccc(C(=N)N)cc2)cc1` [PENTAMIDINE], for which the Time in series [4] is 20 days.
